# Results: ChEMBL document CHEMBL1806391, “Synthesis and biological evaluation of novel 5-alkyl-2-arylthio-6-((3,4-dihydroquinolin-1(2H)-yl)methyl)pyrimidin-4(3H)-ones as potent non-nucleoside HIV-1 reverse transcriptase inhibitors” (Bioorg Med Chem, 2011)
# Activity calls are given as the source filed them. The calls are words filed in the database; no cut-off is given here.
# Tests used:
# [1] = system: Human immunodeficiency virus 1; assay: Antiviral activity against wild type Human immunodeficiency virus 1 3B infected in human MT4 cells assessed as protection against virus-induced cytotoxicity after 5 days by MTT assay; format: functional, organism-based; details: MT4, 120 h
# Outline: (§1)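 MT-4 cells, spun 5 min at 1000 rpm, were resuspended at 6 × 10⁵ cells/mL and infected with HIV-1 IIIB or HIV-2 ROD. Compounds were added at the start in serial fivefold dilutions, in triplicate wells. Viability was read by MTT reduction at 540 and 690 nm five days post-infection. EC₅₀ is the concentration giving 50% protection from viral cytopathic effect, using the median OD of three wells.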
# [2] = system: Human immunodeficiency virus 2; assay: Antiviral activity against wild type Human immunodeficiency virus 2 ROD infected in human MT4 cells assessed as protection against virus-induced cytotoxicity after 5 days by MTT assay; format: functional, organism-based; details: Human immunodeficiency virus 2, ISOLATE ROD, MT4, 120 h; outline: as §1
# [3] = Cytotoxic activity against human MT4 cells assessed as viability of mock-infected cells after 5 days by MTT assay; format: cell-based
# Outline: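 Mock-infected, exponentially growing MT-4 cells (6 × 10⁵ cells/mL) were exposed to serial fivefold compound dilutions in triplicate wells. After 5 days, viability was read by MTT formazan absorbance at 540 and 690 nm. CC₅₀ is the concentration that lowered OD540 of the mock-infected control by 50%, using the median OD of three wells.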
# [4] = Selectivity index, ratio of CC50 for human MT4 cells to EC50 for wild type Human immunodeficieny virus 1 3B infected in human MT4 cells; format: toxicity, cell-based; details: read-out: Ratio CC50/EC50
# Outline: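 SI is CC₅₀ in mock-infected MT-4 cells divided by EC₅₀ against HIV-1 IIIB, both from 5-day MTT assays in triplicate wells.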
# [5] = target: Human immunodeficiency virus type 1 reverse transcriptase (Human immunodeficiency virus 1, UniProt Q72547); assay: Inhibition of HIV1 wild type RT using poly(rA)/oligo(dT)15 homopolymer template after 1 hrs by ELISA
# Outline: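 Wild-type HIV-1 RT was run on a poly(rA)/oligo(dT)₁₅ template, with oligo(dT) immobilized on plates and biotin-dUTP incorporated, 1 h at 37 °C. After Tris-HCl pH 7.5 washes, incorporated biotin was detected colorimetrically by streptavidin–alkaline phosphatase with PNPP (1 mg/mL, pH 9.5), 30 min at 37 °C, stopped with 0.5 M NaOH.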
# [6] = system: Human immunodeficiency virus 2; assay: Antiviral activity against Human immunodeficiency virus 2 ROD infected in human MT4 cells assessed as inhibition of viral replication; format: functional, organism-based; details: ISOLATE ROD; outline: as §1
IC50 [5],Compound,EC50 [1],EC50 [2],CC50 at 120 h [3],selectivity ratio [4],inhibition [6]
30.7 µM,CCc1c(CN2CCCc3ccccc32)nc(SCC(=O)c2ccccc2)[nH]c1=O,0.24 µM,> 298 µM,298 µM,1220,inactive
–,CCc1c(CN2CCCc3ccccc32)nc(SCc2ccc(C)cc2)[nH]c1=O,≥ 5.42 µM,> 160 µM,160 µM,< 29,inactive
–,Cc1c(CN2CCCc3ccccc32)nc(SCc2ccc([N+](=O)[O-])cc2)[nH]c1=O,1.88 µM,> 76.9 µM,76.9 µM,41,inactive
